Source: ChEMBL document CHEMBL3286203, “Reactive oxygen species (ROS) inducible DNA cross-linking agents and their effect on cancer cells and normal lymphocytes” (J Med Chem, 2014)
The source made the active and inactive calls. No cut-off for these calls is given here.

Assays:
HCT-116 = assay: Cytotoxicity against human HCT116 cells assessed as growth inhibition at 10 uM after 48 hrs by SRB assay; type: functional, cell-based
In short: (§1)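 NCI DTP 60-cell-line screen run at the NCI. Cells were grown in RPMI 1640 with 5% FBS and 2 mM L-glutamine. They were seeded at 5000–40 000 cells/well depending on doubling time and grown in two plates per line. Each was exposed to a single 10 μM dose for 48 h at 37 °C, 5% CO2, 95% air, 100% humidity. Read-out was percent growth.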

SNB-75 = assay: Cytotoxicity against human SNB75 cells assessed as growth inhibition at 10 uM after 48 hrs by SRB assay; type: functional, cell-based
In short: (§2)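 NCI-60 DTP human tumour line screen. Cells grown in RPMI 1640 with 5% fetal bovine serum and 2 mM L-glutamine, plated at 5000–40 000 cells/well according to doubling time. Single dose of 10 μM for 48 h at 37 °C, 5% CO2, 95% air, 100% humidity, two plates per line. Read-out is growth percent.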

U-251 = assay: Cytotoxicity against human U251 cells assessed as growth inhibition at 10 uM after 48 hrs by SRB assay; type: functional, cell-based; in short: as §2
OVCAR-5 = assay: Cytotoxicity against human OVCAR5 cells assessed as growth inhibition at 10 uM after 48 hrs by SRB assay; type: functional, cell-based
In short: (§3)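 Single-dose screen run by the NCI Developmental Therapeutics Program (NCI-60). Cells were grown in RPMI 1640 with 5% fetal bovine serum and 2 mM L-glutamine. They were plated at 5000–40 000 cells/well, depending on doubling time. Each line was run in two plates and exposed to 10 μM drug for 48 h at 37 °C, 5% CO2, 100% humidity. Read-out was growth percent.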

SNB-19 = assay: Cytotoxicity against human SNB19 cells assessed as growth inhibition at 10 uM after 48 hrs by SRB assay; type: functional, cell-based; in short: as §2
HCC 2998 = assay: Cytotoxicity against human HCC2998 cells assessed as growth inhibition at 10 uM after 48 hrs by SRB assay; type: functional, cell-based; in short: as §1
OVCAR-8 = assay: Cytotoxicity against human OVCAR8 cells assessed as growth inhibition at 10 uM after 48 hrs by SRB assay; type: functional, cell-based; in short: as §3
SW-620 = assay: Cytotoxicity against human SW620 cells assessed as growth inhibition at 10 uM after 48 hrs by SRB assay; type: functional, cell-based; in short: as §2
KM12 = assay: Cytotoxicity against human KM12 cells assessed as growth inhibition at 10 uM after 48 hrs by SRB assay; type: functional, cell-based; in short: as §1
BT-549 = assay: Cytotoxicity against human BT549 cells assessed as growth inhibition at 10 uM after 48 hrs by SRB assay; type: functional, cell-based; in short: as §1
NCI-H522 = assay: Cytotoxicity against human NCI-H522 cells assessed as growth inhibition at 10 uM after 48 hrs by SRB assay; type: functional, cell-based; in short: as §3
A498 = assay: Cytotoxicity against human A498 cells assessed as growth inhibition at 10 uM after 48 hrs by SRB assay; type: functional, cell-based; in short: as §1
[1] = Induction of [32P]-labeled 49-mer oligonucleotide duplex DNA 12 with GNC sequence at terminus (unknown origin) interstrand cross-linking at 1 mM after 16 hrs by PAGE in presence of H2O2
In short: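 32P-labelled 12a (1.0 μM) annealed with 1.5 equiv of 12b in 10 mM potassium phosphate pH 7 / 100 mM NaCl (65 °C for 3 min, then slow cooling). Duplex incubated with compound (final 1 μM–5 mM), with or without H2O2, in NaCl and potassium phosphate pH 8 at room temperature for 16 h. Quenched in formamide; 20% denaturing PAGE.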

SK-MEL-5 = assay: Cytotoxicity against human SK-MEL-5 cells assessed as growth inhibition at 10 uM after 48 hrs by SRB assay; type: functional, cell-based; in short: as §3
UACC-62 = assay: Cytotoxicity against human UACC62 cells assessed as growth inhibition at 10 uM after 48 hrs by SRB assay; type: functional, cell-based; in short: as §2
HOP-62 = assay: Cytotoxicity against human HOP62 cells assessed as growth inhibition at 10 uM after 48 hrs by SRB assay; type: functional, cell-based; in short: as §1
RPMI-8226 = assay: Cytotoxicity against human RPMI8226 cells assessed as growth inhibition at 10 uM after 48 hrs by SRB assay; type: functional, cell-based; in short: as §3
EKVX = assay: Cytotoxicity against human EKVX cells assessed as growth inhibition at 10 uM after 48 hrs by SRB assay; type: functional, cell-based; in short: as §1
NCI-H460 = assay: Cytotoxicity against human NCI-H460 cells assessed as growth inhibition at 10 uM after 48 hrs by SRB assay; type: functional, cell-based; in short: as §3
SF-295 = assay: Cytotoxicity against human SF295 cells assessed as growth inhibition at 10 uM after 48 hrs by SRB assay; type: functional, cell-based; in short: as §3
SN12C = assay: Cytotoxicity against human SN12C cells assessed as growth inhibition at 10 uM after 48 hrs by SRB assay; type: functional, cell-based; in short: as §2
M14 = assay: Cytotoxicity against human M14 cells assessed as growth inhibition at 10 uM after 48 hrs by SRB assay; type: functional, cell-based; in short: as §1
MCF7 = assay: Cytotoxicity against human MCF7 cells assessed as growth inhibition at 10 uM after 48 hrs by SRB assay; type: functional, cell-based; in short: as §3
OVCAR-4 = assay: Cytotoxicity against human OVCAR4 cells assessed as growth inhibition at 10 uM after 48 hrs by SRB assay; type: functional, cell-based; in short: as §3
HT-29 = assay: Cytotoxicity against human HT-29 cells assessed as growth inhibition at 10 uM after 48 hrs by SRB assay; type: functional, cell-based; in short: as §1
CAKI-1 = assay: Cytotoxicity against human Caki1 cells assessed as growth inhibition at 10 uM after 48 hrs by SRB assay; type: functional, cell-based; in short: as §1
OVCAR-3 = assay: Cytotoxicity against human OVCAR3 cells assessed as growth inhibition at 10 uM after 48 hrs by SRB assay; type: functional, cell-based; in short: as §3
NCI-H23 = assay: Cytotoxicity against human NCI-H23 cells assessed as growth inhibition at 10 uM after 48 hrs by SRB assay; type: functional, cell-based; in short: as §3
Hs-578T = assay: Cytotoxicity against human Hs578T cells assessed as growth inhibition at 10 uM after 48 hrs by SRB assay; type: functional, cell-based; in short: as §1
NCI/ADR-RES = assay: Cytotoxicity against human NCI-ADR-RES cells assessed as growth inhibition at 10 uM after 48 hrs by SRB assay; type: functional, cell-based; in short: as §3
MDA-MB-435 = assay: Cytotoxicity against human MDA-MB-435 cells assessed as growth inhibition at 10 uM after 48 hrs by SRB assay; type: functional, cell-based; in short: as §3
COLO 205 = assay: Cytotoxicity against human COLO205 cells assessed as growth inhibition at 10 uM after 48 hrs by SRB assay; type: functional, cell-based; in short: as §1
HL-60(TB) = assay: Cytotoxicity against human HL-60(TB) cells assessed as growth inhibition at 10 uM after 48 hrs by SRB assay; type: functional, cell-based; in short: as §1
Malme-3M = assay: Cytotoxicity against human MALME-3M cells assessed as growth inhibition at 10 uM after 48 hrs by SRB assay; type: functional, cell-based; in short: as §1
PC-3 = assay: Cytotoxicity against human PC3 cells assessed as growth inhibition at 10 uM after 48 hrs by SRB assay; type: functional, cell-based; in short: as §3
SK-OV-3 = assay: Cytotoxicity against human SKOV3 cells assessed as growth inhibition at 10 uM after 48 hrs by SRB assay; type: functional, cell-based; in short: as §3
UACC-257 = assay: Cytotoxicity against human UACC257 cells assessed as growth inhibition at 10 uM after 48 hrs by SRB assay; type: functional, cell-based; in short: as §2

SMILES | growth inhibition (GI) (HCT-116) | growth inhibition (GI) (SNB-75) | growth inhibition (GI) (U-251) | growth inhibition (GI) (OVCAR-5) | growth inhibition (GI) (SNB-19) | growth inhibition (GI) (HCC 2998) | growth inhibition (GI) (OVCAR-8) | growth inhibition (GI) (SW-620) | growth inhibition (GI) (KM12) | growth inhibition (GI) (BT-549) | growth inhibition (GI) (NCI-H522) | growth inhibition (GI) (A498) | Activity [1] | growth inhibition (GI) (SK-MEL-5) | growth inhibition (GI) (UACC-62) | growth inhibition (GI) (HOP-62) | growth inhibition (GI) (RPMI-8226) | growth inhibition (GI) (EKVX) | growth inhibition (GI) (NCI-H460) | growth inhibition (GI) (SF-295) | also measured
CC1(C)OB(c2ccc(N(CCCl)CCCl)cc2)OC1(C)C | Active | Active | Active | Active | Active | Active | Active | Active | Active | Active | Active | Active | 37% | Active | Active | Active | Active | Active | Active | Active | growth inhibition (GI) (SN12C): Active; growth inhibition (GI) (M14): Active; growth inhibition (GI) (MCF7): Active; growth inhibition (GI) (OVCAR-4): Active; growth inhibition (GI) (HT-29): Active; growth inhibition (GI) (CAKI-1): Active; growth inhibition (GI) (OVCAR-3): Active; growth inhibition (GI) (NCI-H23): Active; growth inhibition (GI) (Hs-578T): Active; growth inhibition (GI) (NCI/ADR-RES): Active; growth inhibition (GI) (MDA-MB-435): Active; growth inhibition (GI) (COLO 205): Active; growth inhibition (GI) (HL-60(TB)): Active; growth inhibition (GI) (Malme-3M): Active; growth inhibition (GI) (PC-3): Active; growth inhibition (GI) (SK-OV-3): Active; growth inhibition (GI) (UACC-257): Active
CC1(C)OB(c2ccc(N(CCBr)CCBr)cc2)OC1(C)C | Active | Active | Active | Active | Active | Active | Active | Active | Active | Active | Active | Active | 37% | Active | Active | Active | Active | Active | Active | Active | growth inhibition (GI) (SN12C): Active; growth inhibition (GI) (M14): Active; growth inhibition (GI) (MCF7): Active; growth inhibition (GI) (OVCAR-4): Active; growth inhibition (GI) (HT-29): Active; growth inhibition (GI) (CAKI-1): Active; growth inhibition (GI) (OVCAR-3): Active; growth inhibition (GI) (NCI-H23): Active; growth inhibition (GI) (Hs-578T): Active; growth inhibition (GI) (NCI/ADR-RES): Active; growth inhibition (GI) (MDA-MB-435): Active; growth inhibition (GI) (COLO 205): Active; growth inhibition (GI) (HL-60(TB)): Active; growth inhibition (GI) (Malme-3M): Active; growth inhibition (GI) (PC-3): Active; growth inhibition (GI) (SK-OV-3): Active; growth inhibition (GI) (UACC-257): Active
